STAT3 inh: inhibitors of IL-6 induced STAT3 signaling. U3A cells, IL-6 STAT3-luciferase reporter, luminescence; host cell line lacks STAT1. inhibition, % at 5.5 µM. actives 0.89% (n = 190,000). AID 862;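 active means inhibition above the mean inhibition across all screened compounds plus 3 SD, cut at about 44% in these data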;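 further: 0% = DMSO only wells and 100% = 100 µM nifuroxazide control wells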
STAT1 blocker: inhibitors of IFN-gamma induced STAT1 signaling | NIH 3T3 STAT1-luciferase reporter, luminescence | inhibition, % at 5.5 µM | actives 0.35% (n = 200,000) | AID 920;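 active means inhibition above a set limit, the mean inhibition across all tested compounds plus 3 SD, cut at about 34% in these data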;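 further: 0% = IFN-gamma with DMSO and 100% = IFN-gamma with 300 µM nifuroxazide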
NF-kB expr up: NF-kB expression increase, human neuronal cells; NF-kB reporter expression; hits give high values; fold change at 12.5 µM; actives 1.6% (n = 190,000); AID 1239; in the data active means fold change above about 3.3
APP 5'UTR act: activates APP 5'UTR luciferase reporter; actives 1% (n = 190,000); activation, % at 2 µM; AID 1276; SH-SY5Y APP 5'UTR luciferase reporter, luminescence; zero percent = DMSO vehicle wells;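 active means activation above a set limit, based on mean plus 3 SD of controls, cut at about 140% in these data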
STAT1 act: activators of IFN-gamma induced STAT1 signaling; activation (% of control), % at 5.5 µM; NIH 3T3 STAT1-luciferase reporter, luminescence; 100% = IFN-gamma alone, no compound; actives 2.6% (n = 200,000);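 active means activation above the screen-wide mean activation plus 3 SD, cut at about 130% in these data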;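 further: raw ratio to IFN-gamma control signal so 100% means no change and 0% no light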
STAT3 activator: increases IL-6 driven STAT3 reporter signal | U3A cells, IL-6 STAT3-luciferase reporter, luminescence; 100% = signal with IL-6 EC80 alone | activation (% of control), % at 5.6 µM | actives 0.91% (n = 190,000) | AID 871;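 active means activation above the screen-wide mean of compound activation plus 3 SD, cut at about 130% in these data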;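 further: 0% = background luminescence of wells with medium and substrate only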
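Material: human STAT1-deficient U3A cells with stable STAT3-luciferase reporter / Probe or stimulus: IL-6 stimulus at 33 ng/mL final / Schedule: 1 h compound pre-exposure, 6 h IL-6 stimulation, 37 °C / Technique: luminescence / Read-out basis: percent of IL-6-only median luminescence / Control set: IL-6-only high control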
STAT1 act conf: confirmation of STAT1 signaling activators; shares compounds with STAT1 act; NIH 3T3 STAT1-luciferase reporter, IFN-gamma potentiation, luminescence; 100% = IFN-gamma EC80 alone, no compound; activation (% of control), % at 5.7 µM; actives 97% (n = 1,200); AID 1262;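 active means activation above a set limit carried over from the earlier primary STAT1 screen, cut at about 140% in these data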;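 further: simple ratio to median IFN-gamma plus DMSO wells so 0% means no light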
NFkB act: counter-screen for STAT1 activators: NF-kappaB activation; shares compounds with STAT1 act; HEK293T NF-kB luciferase reporter, TNF-alpha stimulated, luminescence; 100% = TNF-alpha with vehicle only; activation (% of control), % at 5.7 µM; actives 43% (n = 1,200); AID 1306;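 active means activation above the mean of solvent-only control wells plus 3 SD, set per campaign, cut at about 130% in these data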;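 further: TNF-alpha given at a submaximal dose yielding about 80% of full reporter signal; values are well signal over median control so 100% means no change and 0% no light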
STAT3 act STAT1c: activates human STAT3, counter-screen to STAT1 activators; U3A cells STAT3-luciferase reporter, IL-6, luminescence; cells lack STAT1; 100 = IL-6 alone, no compound effect; shares compounds with STAT1 act; actives 46% (n = 1,200); AID 1316; activation (% of control), % at 5.7 µM;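 active means activation above the solvent-only control well mean plus 3 SD, set per plate batch, cut at about 110% in these data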;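 further: 0% = no luminescence and 100% = median IL-6 plus DMSO wells; higher means more STAT3 reporter activation so hits are non-selective activators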
Starred values were filed as active, the others as inactive; / = no result shown. Shown are actives, neighbours in structure and some others; about 4.9% of the full set was active somewhere.

SMILES	STAT3 inh	STAT1 blocker	NF-kB expr up	APP 5'UTR act	STAT1 act	STAT3 activator	STAT1 act conf	NFkB act	STAT3 act STAT1c
Cc1cc(NCCOCCO)n2ncc(-c3ccc(Cl)cc3)c2n1	-10	-83	3.6*	152*	177*	110	265*	135*	133*
COc1ccc(S(=O)(=O)CCC(=O)Nc2cccc(OC)c2)cc1	4	2	0.93	-1	98	103	/	/	/
O=C(Nc1ccc(N2CCCCC2)cc1)c1ccc(F)cc1	39	-68	2.5	113	162*	69	216*	130	102
O=c1[nH]c2ccccc2nc1/C=C/c1ccc(F)cc1	5	-67	1.8	107	159*	99	166*	130	107
O=c1oc(-c2cccs2)nc2sc3c(c12)CCCCC3	1	1	/	77	99	106	/	/	/
O=C(O)/C=C\C(=O)Nc1ccccc1C#Cc1ccc(Br)cc1	-2	-65	8*	158*	159*	111	131*	130	95
O/N=C/c1ccc(OCc2ccccc2)c(Cl)c1	-9	-68	5.4*	117	162*	109	203*	134*	119*
O=C(/C=C/c1ccc2c(c1)OCO2)Nc1nc(-c2ccc(F)cc2F)cs1	22	3	1.1	0	97	84	/	/	/
O=C(COc1ccc(Cl)cc1[N+](=O)[O-])NC1CCCCC1	19	-65	/	114	160*	88	167*	121	111*
CC1CCN(c2ncnc3c2cnn3-c2ccccc2)CC1	30	-60	4.5*	/	154*	81	246*	136*	99
CCOc1ccc2nc(NC(=O)Nc3ccccc3)sc2c1	16	-59	2.5	148*	155*	91	224*	139*	115*
c1ccc2c(c1)Cn1c-2nc2ccccc21	40	-64	4.7*	76	158*	68	189*	129	95
CCN(Cc1ccccc1)c1ccc(/C=C(\C#N)c2ccccn2)cc1	-21	-74	1.9	117	167*	113	197*	143*	113*
Cn1c(SCc2ccccn2)nnc1-c1cnccn1	-4	-5	1.4	14	106	109	/	/	/
Cc1ccc(C(=O)Nc2ccc(SC(F)F)cc2)s1	0	-80	1.2	112	173*	102	205*	141*	98
CCOC(=O)c1c(NC(=O)C2CCCCC2C(=O)O)sc2c1CCCCC2 (configuration not stated)	9	2	0.95	-1	98	100	/	/	/
O=[N+]([O-])c1ccccc1-c1nc(-c2ccc(Br)o2)no1	-7	-79	0.99	160*	170*	106	200*	132	137*
O=c1[nH]c2ccccc2nc1/C=C/c1ccccc1	-15	-71	2.6	105	162*	119	188*	128	121*
Cc1occc1C(=O)Nc1nnc(-c2cccs2)s1	-8	-63	1.5	114	157*	112	194*	131	112*
CCN1CCCc2cc(CN(CCN3CCOCC3)C(=S)Nc3ccc(C)cc3)ccc21	2	-2	1.1	12	100	106	/	/	/
CC1CCc2nc(/C(C#N)=C/c3ccncc3)sc2C1 (configuration not stated)	14	-60	1.1	47	152*	90	160*	130	94
O=C(Nc1cccc(Cl)c1)c1cnn2cccnc12	-24	-59	3.7*	87	157*	123	178*	130	123*
CN1C(=O)C(c2nnc(Nc3cccc4ccccc34)s2)C2CC1(C)Oc1ccccc12 (configuration not stated)	-4	-8	0.76	3	107	102	/	/	/
CCn1nnc(NC(=O)c2ccc(-c3ccccc3[N+](=O)[O-])o2)n1	4	-25	0.96	14	121	99	/	/	/
CN(C)C(=O)CCSc1nnc(-c2ccncc2)o1	-4	-8	0.78	10	106	105	/	/	/
SMILES	STAT3 inh	STAT1 blocker	NF-kB expr up	APP 5'UTR act	STAT1 act	STAT3 activator	STAT1 act conf	NFkB act	STAT3 act STAT1c
CC(/C=N/Nc1nc2ccccc2[nH]1)=C\c1ccccc1	14	-101	8.6*	172*	192*	84	246*	139*	114*
Nc1ccc2oc(-c3ccccc3Cl)nc2c1	34	-56	2.4	10	151*	68	203*	103	90
COC(=O)c1cn(CC(=O)Nc2ccc(F)cc2)c2ccccc12	-13	12	1.2	-1	89	112	/	/	/
Cc1cccc(-n2nnc(C(=O)Nc3ccc(F)cc3)c2N)c1	20	-75	5.1*	109	168*	85	196*	130	97
CS(=O)(=O)N1CCN(c2ccc([N+](=O)[O-])c(NCc3cccnc3)c2)CC1	7	1	1.1	6	98	101	/	/	/
Cc1cccc2nc(COc3ccc(-c4ccccc4)cc3)cn12	20	-70	2.3	39	163*	88	168*	110	115*
CC(=O)OCCCN1c2ccccc2Nc2nnc(-c3ccccc3)cc21	14	-63	2.1	171*	158*	92	192*	127	95
Cc1ccc(Oc2ccc(NC(=O)c3ccco3)cc2)cc1	5	-18	1.7	29	119	102	/	/	/
O=C(CN1CCN(S(=O)(=O)c2ccccc2)CC1)Nc1ccc([N+](=O)[O-])cc1	10	5	0.93	6	95	95	/	/	/
O=C(OCc1ccccc1)N1CCCC1/C=C/CN1CCOCC1 (configuration not stated)	2	3	1.2	-63	96	100	/	/	/
CCOc1ccc2ccccc2c1/C=N/NC(=O)CNC(=O)Cc1ccccc1	3	1	0.92	0	100	98	/	/	/
Cc1cc(CNC(=O)Cn2nc(C)c([N+](=O)[O-])c2C)c2ccccc2n1	0	-3	0.96	-23	101	101	/	/	/
COc1ccc(/C=C/C(=O)N(C)C2CCCCC2)cc1Br	12	-20	1.4	29	118	97	/	/	/
CCC(C)N1C(=O)CN(C2CCCCCC2)C(=O)C1c1ccccc1F (configuration not stated)	-3	6	0.64	9	93	104	/	/	/
Nc1ccc(Nc2nc(-c3cccs3)cs2)cc1	9	-66	1.7	311*	160*	94	168*	142*	102
N/C(=N\OC(=O)c1cccc(F)c1)c1ccccc1	-6	-73	2.4	94	166*	116	169*	123	114*

Bioassay records: PubChem BioAssay, several laboratories
